Measurements collected from several papers.
Each line is one published result; the experiments were not run side by side.
JAK3 JH1: Tyrosine-protein kinase JAK3, JH1 (JAK3, Homo sapiens, UniProt P52333)
JAK3: Tyrosine-protein kinase JAK3 (JAK3, Homo sapiens, UniProt P52333)

`c1cnn2ncc(-c3ccnc(N4CCC45COC5)n3)c2c1` has a remaining signal of 68% (JAK3 JH1; cell-free assay; 1 µM).
With `Cn1nc(C(=O)NCc2ccc(C(=O)O)cc2)cc1-c1ccc2[nH]ccc2c1` the remaining binding was 65% (JAK3 JH1; cell-free assay, competition with immobilised ligand; 0.1 µM).
For `C[C@@H]1CCN(c2nccc(-c3cnn4ncccc34)n2)C1`, the remaining signal was 80% (JAK3 JH1; cell-free assay; 1 µM).
The remaining signal of `O=C1Nc2ccc(Cl)cc2C1=Cc1cc(Cl)c(O)c(Cl)c1` is reported as 100% (JAK3; cell-free assay; 0.5 µM).
With `CC/C(=N\NC(=O)NCc1cccc(O)c1)c1ccc(O)c(C)c1O` the inhibition was 3% (JAK3; enzyme activity, inhibitor; 0.1 µM).
`Cc1ccc(C(=O)NCc2ccsc2)cc1C#Cc1cn(C(C)C)c2ncnc(N)c12` gave an activity vs control of 74% (JAK3; enzyme activity, inhibitor; 1 µM).
`Cc1ccc(Nc2nccc(N(C)c3ccc4c(C)n(C)nc4c3)n2)cc1S(N)(=O)=O` gave an inhibition of 77% (JAK3; enzyme activity, inhibitor; 10 µM).
`CC(C)(C)c1nc(-c2cccc(NS(=O)(=O)c3c(F)cccc3F)c2F)c(-c2ccnc(N)n2)s1` gave a remaining activity of 115% (JAK3; enzyme activity, inhibitor, radiometric; 1 µM).
For `O=C(NC[C@@H]1[C@H]2CN(C(=O)OCc3cc(C(F)(F)F)cc(C(F)(F)F)c3)C[C@@H]12)c1ccc2[nH]nnc2c1`, the remaining binding was 69% (JAK3 JH1; cell-free assay, competition with immobilised ligand; 1 µM).
`CCOc1cc(-c2nncn2C)ccc1Nc1ncc2cc(C)nc(NCC(C)(C)C)c2n1` gave an inhibition of < 15% (JAK3; enzyme activity, inhibitor, FRET; 1 µM).
`C=CC(=O)Nc1cc(Nc2nccc(Nc3cc(Cl)c(F)cc3C(C)(C)O)n2)c(OC)cc1N1CC[C@@H](N(C)C)C1` gave an inhibition of 24% (JAK3; enzyme activity, inhibitor; 1 µM).
With `Cc1cnc(NC2CCOCC2)nc1-n1cnc(C(=O)NC(CN)c2cc(F)cc(Cl)c2)c1` (stereo not shown) the remaining activity was 118% (JAK3; enzyme activity, inhibitor, radiometric; 1 µM).
`O=C(CSc1nc2nccnc2c(=O)n1CCc1ccccc1)Nc1nccs1` has an inhibition of -2% (JAK3; enzyme activity, inhibitor; 10 µM).
`O=C(NCCCC1CCCCC1)c1ccc(CNC(=O)c2cnn(-c3ccccc3)c2C(F)(F)F)cc1` has a remaining binding of 100% (JAK3 JH1; cell-free assay, competition with immobilised ligand; 0.1 µM).
`O=C(Nc1cnn(-c2csc(C(=O)NC3COC3)c2)c1)Nc1ccccc1Cl` has a remaining activity of 102% (JAK3; enzyme activity, inhibitor; 5 µM).
For `CCS(=O)(=O)c1cc2cc(C[C@](O)(CC(C)(C)c3ccc(F)cc3C(N)=O)C(F)(F)F)[nH]c2cn1`, the remaining binding was 72% (JAK3 JH1; cell-free assay, competition with immobilised ligand; 1 µM).
With `CNC(=O)c1cc(Oc2ccc(NC(=O)Nc3ccc(Cl)c(C(F)(F)F)c3)cc2)ccn1` the remaining signal was 99.4% (JAK3; cell-free assay; 0.5 µM).
The remaining binding of `CC1=C(C#N)[C@@H](c2ccc3[nH]nc(C)c3c2)C(C#N)=C(c2ccc(Cl)cc2)N1` is reported as 100% (JAK3 JH1; cell-free assay, competition with immobilised ligand; 1 µM).
The inhibition of `CN1CC(Oc2cnc(C#N)cc2-c2ccn3nc(NC(=O)C4CC4)cc3c2)C1` is reported as 15% (JAK3; enzyme activity, inhibitor; 1 µM).
For `Cc1ccc(C(=O)Nc2ccc(CN3CCN(C)CC3)c(C(F)(F)F)c2)cc1C#Cc1cnc2cccnn12`, the remaining activity was 14% (JAK3; enzyme activity, inhibitor; 23.5 nM).
For `COc1ccc2c(c1)O[C@H](c1ccc(OC)c(OC)c1)C[C@@H]2NC(=O)C1(c2ccc3c(c2)OC(F)(F)O3)CC1`, the remaining binding was 100% (JAK3 JH1; cell-free assay, competition with immobilised ligand; 1 µM).
With `CCN(CC)CCNC(=O)c1c(C)[nH]c(/C=C2\C(=O)Nc3ccc(F)cc32)c1C` the inhibition was 7% (JAK3; enzyme activity, inhibitor; 0.3 µM).
`CN(C)CC#Cc1ccc(OCCCc2sc(N3CCc4cccc(C(=O)Nc5nc6ccccc6s5)c4C3)nc2C(=O)O)c(F)c1` gave a remaining binding of 58% (JAK3 JH1; cell-free assay, competition with immobilised ligand; 1 µM).
With `COc1cc2ncnc(Nc3ccc(Oc4ccccc4)cc3C)c2cc1OC` the inhibition was -6% (JAK3; enzyme activity, inhibitor; 1 µM).
`COc1cccc(CNC(=O)c2nc3scc(COCc4ccc(C(=O)O)cc4)c3c(=O)[nH]2)c1` gave a remaining binding of 78.4% (JAK3 JH1; cell-free assay, competition with immobilised ligand; 1 µM).
`Cc1cc(NC(=O)c2cccc3cc(-c4cccc5[nH]nc(N)c45)ccc23)ccc1F` has an activity vs control of 94% (JAK3; enzyme activity, inhibitor; 0.1 µM).
For `COc1cc2nccc(Oc3ccc(NC(=O)c4c5n(n(-c6ccc(F)cc6)c4=O)CCCC5)cc3)c2cc1OC`, the inhibition was -18% (JAK3; enzyme activity, inhibitor; 0.1 µM).
`O=C1NC(=O)c2cc(Nc3ccc(F)cc3)c(Nc3ccc(F)cc3)cc21` gave a remaining signal of 93.9% (JAK3; cell-free assay; 0.5 µM).
